The source made the active and inactive calls. The rule behind the calls is not given here.
Tests used:
Format in all cases: cell-based
Details in all cases: Homo sapiens
HEK293 [1] = assay: Induction of microtubule stabilization in HEK293 cells assessed as increase in acetylated alpha tubulin levels at 10 uM after 4 hrs by ELISA relative to control
Summary of the method: (§1)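 HEK-293 cells were exposed to the test compound at 1 or 10 μM for 4 h. Acetylated α-tubulin and total α-tubulin were then measured by ELISA in cell lysates. Levels are expressed relative to vehicle-treated control cells, as the average and SD of triplicate assays. Significance was tested by one-way ANOVA with Dunnett's post-hoc test. Changes in α-tubulin below 15% are treated as assay-to-assay variability.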

HEK293 [2] = assay: Induction of microtubule stabilization in HEK293 cells assessed as increase in acetylated alpha tubulin levels at 1 uM after 4 hrs by ELISA relative to control; summary of the method: as §1
HEK293 [3] = assay: Induction of microtubule disruption in HEK293 cells assessed as total alpha tubulin levels at 1 uM after 4 hrs by ELISA relative to control; summary of the method: as §1
HEK293 [4] = assay: Induction of microtubule disruption in HEK293 cells assessed as total alpha tubulin levels at 10 uM after 4 hrs by ELISA relative to control; summary of the method: as §1
HEK293 [5] = assay: Induction of microtubule disruption in HEK293 cells assessed as total alpha tubulin levels after 4 hrs by ELISA relative to control
Summary of the method: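 Total α-tubulin was measured by ELISA in lysates of HEK-293 cells after 4 h incubation with the test compound. Levels are expressed relative to vehicle-treated control cells. Significance was assessed by one-way ANOVA with Dunnett's post-hoc analysis.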

SMILES | Activity (HEK293 [1]) | Activity (HEK293 [2]) | fold change (FC) (HEK293 [3]) | fold change (FC) (HEK293 [1]) | fold change (FC) (HEK293 [4]) | fold change (FC) (HEK293 [2]) | Activity (HEK293 [5])
C[C@H](Nc1c(-c2c(F)cc(F)cc2F)c(N=[N+]=[N-])nc2ncnn12)C(F)(F)F | inactive | inactive |  |  |  |  | 
CNCCCOc1cc(F)c(-c2c(Cl)nc3ncnn3c2N[C@@H](C)C(F)(F)F)c(F)c1 |  |  | 0.51 | 0.1 | 0.14 | 7.07 | 
CN(C)CCCOc1cc(F)c(-c2c(Cl)nc3ncnn3c2NCC2(C)N=N2)c(F)c1 |  |  | 0.36 | 0.29 | 0.19 | 10.5 | Dose-dependent effect
C[C@@H](Nc1c(-c2c(F)cc(OCCCN(C)C)cc2F)c(Cl)nc2ncnn12)C1(C)N=N1 |  |  | 0.73 | 0.93 | 1.01 | 21.7 | Dose-dependent effect
C[C@H](Nc1c(-c2c(F)cc(OCCCN(C)C)cc2F)c(Cl)nc2ncnn12)C(F)(F)F |  |  | 0.29 | 0.3 | 0.14 | 5.83 | 
[N-]=[N+]=Nc1c(-c2c(F)cc(F)cc2F)c(Cl)nc2ncnn12 | inactive | inactive |  |  |  |  | 
C[C@H](Nc1c(-c2c(F)cc(F)cc2F)c(Cl)nc2ncnn12)C1(C)N=N1 |  |  |  | 1.85 | 0.94 |  | 
C[C@H](Nc1c(-c2c(F)cc(OCCCN(C)C)cc2F)c(Cl)nc2ncnn12)C1(C)N=N1 |  |  | 0.69 | 0.28 | 0.78 | 6.7 | 
C[C@H](Nc1c(-c2c(F)cc(OCCCNC(=O)c3ccc(C4(C(F)(F)F)N=N4)cc3)cc2F)c(Cl)nc2ncnn12)C(F)(F)F |  |  | 1.31 | 3.65 | 0.88 | 1.3 | 
CC1(CNc2c(-c3c(F)cc(F)cc3F)c(Cl)nc3ncnn23)N=N1 |  |  | 1.08 | 3.42 | 1.03 | 1.56 | 
CO[C@@H]1C[C@H]2CC[C@@H](C1)N2c1c(-c2c(F)cc(F)cc2F)c(Cl)nc2ncnn12 |  |  | 1.12 | 7.43 | 1.38 | 3.65 | 
C[C@@H](Nc1c(-c2c(F)cc(F)cc2F)c(Cl)nc2ncnn12)C1(C)N=N1 |  |  | 0.92 | 4.28 | 0.89 | 1.42 | 

Reference: ChEMBL document CHEMBL4118180, “Design, synthesis and evaluation of photoactivatable derivatives of microtubule (MT)-active [1,2,4]triazolo[1,5-a]pyrimidines” (Bioorg Med Chem Lett, 2018)
